{
  "source": "ChEMBL document CHEMBL4024804",
  "about": "(J Med Chem, 2018)",
  "key": {"PC-3 [1]": {"test_system": "PC-3", "assay": "Cytotoxicity against human PC3 cells after 72 hrs by MTS assay", "format": "functional, cell-based", "settings": "PC-3, 72 h", "in_short": "(§1)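 Cells treated 72 h at 10 concentrations, 0.03 nM–1 μM, n = 4. MTS read at 490 nm; IC50 by nonlinear regression. RI = resistant IC50 / parental IC50.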"}, "Homo sapiens [2]": {"organism": "Homo sapiens", "assay": "Inhibition of tubulin polymerization in human WM164 cells assessed as fragmentation of microtubules at 100 nM after 18 hrs using DAPI by immunofluorescence-based confocal microscopic method", "format": "cell-based", "in_short": "(§2)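 WM164 cells on glass coverslips (125 000 cells/well), incubated overnight, treated 18 h with 100 nM compound or DMSO vehicle. Stained with anti-α-tubulin and Alexa Fluor 647 anti-mouse IgG, mounted in DAPI-containing medium, and imaged by confocal microscopy.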"}, "Homo sapiens [3]": {"organism": "Homo sapiens", "assay": "Inhibition of tubulin polymerization in human WM164 cells assessed as increase in cytoplasmic soluble tubulin levels at 100 nM after 18 hrs using DAPI by immunofluorescence-based confocal microscopic method", "format": "cell-based", "in_short": "as §2"}, "[4]": {"assay": "Cytotoxicity against human PC3-TxR cells after 72 hrs by MTS assay", "format": "functional, cell-based", "in_short": "as §1"}, "Homo sapiens [5]": {"organism": "Homo sapiens", "assay": "Inhibition of tubulin polymerization in human WM164 cells assessed as decrease in polymeric tubulin filaments at 100 nM after 18 hrs using DAPI by immunofluorescence-based confocal microscopic method", "format": "cell-based", "in_short": "as §2"}, "[6]": {"assay": "Cytotoxicity against human DU145-TxR cells after 72 hrs by MTS assay", "format": "functional, cell-based", "in_short": "as §1"}, "DU-145": {"test_system": "DU-145", "assay": "Cytotoxicity against human DU145 cells after 72 hrs by MTS assay", "format": "functional, cell-based", "settings": "DU-145, 72 h", "in_short": "as §1"}, "[7]": {"assay": "Resistance index, ratio of IC50 for human PC3-TxR cells to IC50 for human PC3 cells", "format": "functional", "in_short": "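Cells were treated 72 h with 10 concentrations from 0.03 nM to 1 μM, four replicates, A490 read. IC50 by nonlinear regression. RI = IC50 resistant / IC50 parental.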"}, "[8]": {"assay": "Resistance index, ratio of IC50 for human DU145-TxR cells to IC50 for human DU145 cells", "format": "functional", "in_short": "as §1"}, "M14": {"test_system": "M14", "assay": "Cytotoxicity against human M14 cells after 72 hrs by MTS assay", "format": "functional, cell-based", "settings": "M14, 72 h", "in_short": "(§3)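 Melanoma cells grown in DMEM with 10% FBS and seeded at 1800–3500 cells per well, then incubated overnight. Cells treated for 72 h with 10 concentrations from 0.03 nM to 1 μM, with DMSO vehicle, in four replicates. MTS added for at least 1 h at 37 °C and absorbance read at 490 nm. IC50 obtained by nonlinear regression.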"}, "A-375 [9]": {"test_system": "A-375", "assay": "Cytotoxicity against human A375 cells after 72 hrs by MTS assay", "format": "functional, cell-based", "settings": "A-375, 72 h", "in_short": "as §3"}, "RPMI-7951 [10]": {"test_system": "RPMI-7951", "assay": "Cytotoxicity against human RPMI7951 cells after 72 hrs by MTS assay", "format": "functional, cell-based", "settings": "RPMI-7951, 72 h", "in_short": "as §3"}, "A-375 [11]": {"test_system": "A-375", "assay": "Antimigratory activity in human A375 cells assessed as wound closure at 5 nM after 22 hrs (reference value: 60.7 +/- […])", "format": "functional"}, "RPMI-7951 [12]": {"test_system": "RPMI-7951", "assay": "Antimigratory activity in human RPMI7951 cells assessed as wound closure at 25 nM after 18 hrs (reference value: 71.8 +/- 1.8%)", "format": "functional"}, "RPMI-7951 [13]": {"test_system": "RPMI-7951", "assay": "Antimigratory activity in human RPMI7951 cells at 5 nM after 18 hrs by wound healing assay", "format": "functional, cell-based"}, "A-375 [14]": {"test_system": "A-375", "assay": "Antimigratory activity in human A375 cells assessed as wound closure at 25 nM after 22 hrs (reference value: 60.7 +/- […])", "format": "functional"}, "PC-3 [15]": {"test_system": "PC-3", "assay": "Antitumor activity against human PC3 cells xenografted in nude mouse assessed as decrease in tumor volume at 15 mg/kg, ip administered every other day for 3 weeks", "format": "functional, organism-based", "in_short": "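PC-3 cells (2.5 × 10^6) with Matrigel injected subcutaneously in dorsal flank of nude mice. At ~100 mm3, randomized (n = 8). Dosing ip every other day in 2:1 PEG300/PBS; vehicle PEG300/PBS 1:1. Caliper volume a × b2 × 0.5 three times weekly.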"}, "A-375 [16]": {"test_system": "A-375", "assay": "Antitumor activity against human A375 cells xenografted in nude mouse assessed as tumor growth inhibition at 15 mg/kg, ip administered every other day for 2 weeks relative to control", "format": "functional", "settings": "A-375, ip, 336 h, read-out: TGI", "in_short": "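Nude mice 6–8 weeks old; 2 × 10^6 A375 cells in FBS-free medium with Matrigel injected sc into dorsal flank. At about 100 mm3 mice were randomized, n = 8. Drug in 2:1 PEG300/PBS given ip every other day. Volume measured by caliper three times weekly (a × b2 × 0.5).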"}, "A-375 [17]": {"test_system": "A-375", "assay": "Induction of apoptosis in human A375 cells xenografted in nude mouse assessed as increase in cleaved caspase-3 levels at 15 mg/kg, ip administered every other day for 2 weeks by immunohistochemical analysis", "format": "functional, organism-based", "in_short": "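Formalin-fixed, paraffin-embedded A375 xenograft tumors from mice dosed ip every other day (2:1 PEG300/PBS). Serial sections immunostained with rabbit anti-cleaved caspase 3 antibody by the ABC-DAB method.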"}, "Mus musculus": {"test_system": "Mus musculus", "assay": "Toxicity in nude mouse xenografted with human PC3-TxR cells assessed as decrease in body weight at 15 mg/kg, ip administered every other day for 2 weeks", "format": "organism-based", "settings": "in vivo, 336 h"}, "PC3-TxR [18]": {"test_system": "PC3-TxR", "assay": "Antitumor activity against human PC3-TxR cells xenografted in nude mouse assessed as decrease in tumor volume at 15 mg/kg, ip administered every other day for 3 weeks", "format": "functional, organism-based", "in_short": "(§4)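 Paclitaxel-resistant PC-3/TxR, kept drug-free at least 1 week beforehand, implanted subcutaneously (2.5 × 10^6 cells with Matrigel) in nude mice. Randomized at ~100 mm3 (n = 7). Dosing ip every other day in 2:1 PEG300/PBS. Volume by caliper (a × b2 × 0.5) three times weekly, tumors weighed at end. One-way ANOVA with Dunnett's test versus vehicle.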"}, "PC3-TxR [19]": {"test_system": "PC3-TxR", "assay": "Antitumor activity against human PC3-TxR cells xenografted in nude mouse assessed as decrease in tumor weight at 15 mg/kg, ip administered every other day for 3 weeks", "format": "functional, organism-based", "in_short": "as §4"}},
  "note": "Active and inactive are the calls of the source. The calls are words filed in the database; no cut-off is given here.",
  "data": [
    {"smiles": "CC(=O)O[C@@]12CO[C@@H]1C[C@H](O)[C@@]1(C)C(=O)[C@H](O)C3=C(C)[C@@H](OC(=O)[C@H](O)[C@@H](NC(=O)OC(C)(C)C)c4ccccc4)C[C@@](O)([C@@H](OC(=O)c4ccccc4)[C@H]21)C3(C)C", "note": "[DOCETAXEL ANHYDROUS]", "values": [
      {"measurement": "IC50", "setting": "PC-3 [1]", "result": 0.5, "unit": "nM"},
      {"measurement": "inhibition", "setting": "Homo sapiens [2]", "result": "inactive"},
      {"measurement": "inhibition", "setting": "Homo sapiens [3]", "result": "inactive"},
      {"measurement": "IC50", "setting": "[4]", "result": 27.9, "unit": "nM"},
      {"measurement": "inhibition", "setting": "Homo sapiens [5]", "result": "inactive"},
      {"measurement": "IC50", "setting": "[6]", "result": 352, "unit": "nM"},
      {"measurement": "IC50", "setting": "DU-145", "result": 0.1, "unit": "nM"},
      {"measurement": "Ratio IC50", "setting": "[7]", "result": 55.8},
      {"measurement": "Ratio IC50", "setting": "[8]", "result": ">3523"}
    ]},
    {"smiles": "COc1ccc2c(c1)OCCN2c1nc(Cl)nc2ncccc12", "values": [
      {"measurement": "IC50", "setting": "M14", "result": 269, "unit": "nM"},
      {"measurement": "IC50", "setting": "A-375 [9]", "result": 223, "unit": "nM"},
      {"measurement": "IC50", "setting": "RPMI-7951 [10]", "result": 404, "unit": "nM"}
    ]},
    {"smiles": "COc1cc2c(c(OC)c1OC)-c1ccc(OC)c(=O)cc1[C@@H](NC(C)=O)CC2", "note": "[COLCHICINE]", "values": [
      {"measurement": "Activity", "setting": "A-375 [11]", "result": 46, "unit": "%"},
      {"measurement": "Activity", "setting": "RPMI-7951 [12]", "result": 42.8, "unit": "%"},
      {"measurement": "Activity", "setting": "RPMI-7951 [13]", "result": "inactive"},
      {"measurement": "Activity", "setting": "A-375 [14]", "result": 20.7, "unit": "%"}
    ]},
    {"smiles": "COc1ccc2c(c1)C(O)CCN2c1nc(Cl)nc2ncccc12", "note": "(stereo not drawn)", "values": [
      {"measurement": "IC50", "setting": "M14", "result": 52.6, "unit": "nM"},
      {"measurement": "IC50", "setting": "A-375 [9]", "result": 36.1, "unit": "nM"},
      {"measurement": "IC50", "setting": "RPMI-7951 [10]", "result": 41.9, "unit": "nM"}
    ]},
    {"smiles": "CC(=O)O[C@H]1C(=O)[C@@]2(C)[C@H]([C@H](OC(=O)c3ccccc3)[C@]3(O)C[C@H](OC(=O)[C@H](O)[C@@H](NC(=O)c4ccccc4)c4ccccc4)C(C)=C1C3(C)C)[C@]1(OC(C)=O)CO[C@@H]1C[C@@H]2O", "note": "[PACLITAXEL]", "values": [
      {"measurement": "Activity", "setting": "PC-3 [15]", "result": "Active"},
      {"measurement": "inhibition in vivo at 15 mg/kg", "setting": "A-375 [16]", "result": 76.5, "unit": "%"},
      {"measurement": "IC50", "setting": "PC-3 [1]", "result": 3.7, "unit": "nM"},
      {"measurement": "Activity", "setting": "A-375 [17]", "result": "Active"},
      {"measurement": "IC50", "setting": "[4]", "result": 111, "unit": "nM"},
      {"measurement": "Activity", "setting": "Mus musculus", "result": "Toxic"},
      {"measurement": "IC50", "setting": "[6]", "result": "> 1000", "unit": "nM"},
      {"measurement": "Activity", "setting": "PC3-TxR [18]", "result": "inactive"},
      {"measurement": "Activity", "setting": "PC3-TxR [19]", "result": "inactive"}
    ]}
  ]
}
